According to the EternaBench riboswitch data:

System: MS2 coat protein
Assay: apparent Kd, MS2 coat protein; higher = weaker binding; RNA-MaP array
Procedure, shortened: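 The designed RNAs, transcribed from sequenced DNA templates on an Illumina sequencing chip, were incubated with fluorescently labeled MS2 coat protein at room temperature. Protein ranged from 1.5 nM to 3 μM, with 0.8–1.5 h incubation at the lowest and 10–20 min at the highest concentrations, in Tris-HCl pH 7.5 buffer with KCl, MgCl2, BSA, DTT, tRNA and Tween20, with or without input ligand. The median of per-cluster binding-curve fits gives the apparent Kd, and designs measured on fewer than 10 clusters were excluded.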

[1] = designed as: OFF switch for flavin mononucleotide, no ligand
[2] = ligand present: flavin mononucleotide, designed as: OFF switch for flavin mononucleotide
[3] = designed as: ON switch for flavin mononucleotide, no ligand
[4] = ligand present: flavin mononucleotide, designed as: ON switch for flavin mononucleotide
[5] = designed as: ON switch for theophylline, no ligand
[6] = ligand present: theophylline, designed as: ON switch for theophylline
[7] = designed as: ON switch for tryptophan, no ligand
[8] = ligand present: tryptophan, designed as: ON switch for tryptophan

Sequence | apparent Kd [1] | apparent Kd [2] | apparent Kd [3] | apparent Kd [4] | further results
UGGCGCUGUGCAGGAUAUAUCAAUUAGAACAGGGCGCAGGGUAGAAACAUGAGGAUCACCCAUGUAUAGAAGGGCACAGUAGGU | 53.1 nM | 49.7 nM |  |  | 
CUCACUAAGCUUUAGGAUAUAGACACUGGCACAUGAGGAUCACCCAUGUUCAACAAGGCGGAUAACUAGAAGGAAAGUAACCUUUU |  |  | 11.9 nM | 9.64 nM | 
ACGAAGUGAGGAUAUACAUGAGGAUCACCCAUGUGCCCAGGGUGUGAUUGUAAAGAACGUAGAAGGCACAAUAG | 594 nM | 132 nM |  |  | 
CCUAACUGAGGAUAUGACAACUGGCACAUGAGGAUCACCCAUGUAGACUCAUUCGAGUUAUCAGAAGGCAGAAUAU | 10.7 nM | 18.8 nM |  |  | 
UUUAGGUCAGAGAAGGGCCAUUCUACAUACUCGGCAGGAUAUCUAUUACCUGACAUGAGGAUCACCCAUGUGGUGAACCGACCA |  |  | 199 nM | 311 nM | 
GCAUUAUUAUUAGAUACCAGUGUCGCAGGCGACAUGAGGAUCACCCAUGUAAAGUUACUCCACCCUUGGCAGCUAGUUCGACUAC |  |  |  |  | apparent Kd [5]: 103 nM; apparent Kd [6]: 26.3 nM
GGGUAACCAGUUAGGAUAUUGAAUAGUUUGAUGUUCAAGAAGGAACAUGAGGAUCACCCAUGUAUGGGACUAGA | 139 nM | 174 nM |  |  | 
GACUAAUAGGAGAAGGGACAAUCUACAAUCGCGUCAGGAUAUCCGACAUGAGGAUCACCCAUGUAGAGAAGGGCGCAGCCCGGC |  |  | 24.3 nM | 18.3 nM | 
AGGAAGACGAUGGAUACCAGACAACCAGGGAACAUGAGGAUCACCCAUGUGAUUGAAAGGGUCCCUUGGCAGCCAGAAGCCGUUG |  |  |  |  | apparent Kd [5]: 88.3 nM; apparent Kd [6]: 119 nM
AGUCGUUAACGGCGCAACACAUGAGGAUCACCCAUGUGCUAUGAGGAUAUCCGGGUGUACAAGCCGGAGAAGGCAUCGUUCUUU |  |  | 10.6 nM | 9.55 nM | 
GAUCUGGCGGUGAGGAUAUAUAUCAAAUGCAAGGCAUAGAAGGCACAUGAGGAUCACCCAUGUCUGCACCAGGG | 14 nM | 15.6 nM |  |  | 
GGGAUUCGUGUUAGGAUAUUGAGGUGUAUUCCCGACAAGAAGGAACAUGAGGAUCACCCAUGUUGGGAACUGUG | 33.9 nM | 62.6 nM |  |  | 
ACUAAUCAGCAACAUGAGGAUCACCCAUGUGGGCCGUCCGGCAGAAGGCCUACGCACUUAGACUAGGAGGAUAUGCAAGCAACU | 15.7 nM | 18.4 nM |  |  | 
AAAGAUAACAAAGGAUAUGGAAGAAAUUAUAGGCCAGAAGGAUGGAAAUUGACAAUCGUGACAUGAGGAUCACCCAUGUAAGAA |  |  | 15.9 nM | 13.2 nM | 
UGUACAACAUGAGGAUCACCCAUGUGGCACCUCUGUCGAUUCGAGGAUAUCAGGUAAAGUGGCUGUGAGAAGGCGAAAGUUCCG | 65 nM | 50.3 nM |  |  | 
GGUCGUCUAGUUAGGAUAUCAUUAUUAGAUUAAAUUGAGAAGGAACAUGAGGAUCACCCAUGUCGACAACUAUC | 7.13 nM | 8.12 nM |  |  | 
AAUUCAAGGGUUAGGAUAUUCAAUAUAAAAUACUAGAAGAAGGAACAUGAGGAUCACCCAUGUUAUAGUGAUCU | 27.1 nM | 32.1 nM |  |  | 
GACCCUACGGAGAAGGCACCUACAUGAGGAUCACCCAUGUUUGAUCGUUUGCCGGACGGCUUACGUGAGGAUAUCCAGGUACAG |  |  | 14.8 nM | 7.2 nM | 
UCUAACAUGAGGAUCACCCAUGUGGGUUAUCGAGGACCGGUACGGCCGCCACUCGACCAGUAUAACUGGCUAGAACGUAUUUGAU |  |  |  |  | apparent Kd [7]: 34 nM; apparent Kd [8]: 26.6 nM
GGCGGGAAAUGAGGAUAUGGUAGUUGAGAAACGCCAGAAGGCAUUGGCAAGGCUAGAGACAUGAGGAUCACCCAUGUAAUCAUA |  |  | 8.35 nM | 7 nM | 
GCACUAGAGCAAGGAUAUAUAUCGGAAUCUACAUGAGGAUCACCCAUGUGUGUGACUUCUCGCAGAUAGAAGGUGCUCGCUGAC | 433 nM | 206 nM |  |  | 
GCGGGAGCACAGAAGGCGGAACUAAAGCAAUUACCAAUAGUUAACAUGAGGAUCACCCAUGUGCCCGAGGAUAUGUCGAAAGUG |  |  | 53.2 nM | 10.6 nM | 
GUUCCCAUAUCAGGAUAUAUUUCACAUGAGGAUCACCCAUGUUACCCGUGAAGUCGACUCUAUGUAUAGAAGGGAUGAUGGGCC | 55.4 nM | 43.7 nM |  |  | 
UCACCAUGUCGAAACAUGAGGAUCACCCAUGUGAAUCAUGACAGAAGGUCUAUAGAAUGACGGAAGAAGGAUAUGUCAAUGCGC | 17.8 nM | 17.4 nM |  |  | 
UGUAUGUUAGGAUAUAGUGUGACACUGUAAUUGCUCGGCACCUAGAAGGAACAUGAGGAUCACCCAUGUGGUGG | 337 nM | 244 nM |  |  | 
AAGAGCAGAGGAUAUACAUAGGCAUCAGUUGAAGCAGCUGAACAUGAGGAUCACCCAUGUAGAAGGCUGACAAA | 5.43 nM | 7.29 nM |  |  | 
GGCCUUGUUGUUAUAGGACAUGAGGAUCACCCAUGUAUAUGUAAGGAUAUGAAUCGUAAGACGCAUCAGAAGGUACAGUACUGG | 122 nM | 55.8 nM |  |  | 

Sequence | apparent Kd [1] | apparent Kd [2] | apparent Kd [3] | apparent Kd [4] | further results
GCAUACGGAUAGAAGGAACUCUACGAUACGACAUGAGGAUCACCCAUGUAAUAUCAGUUAAACGGUUAGGAUAUAUGGGUAGUC |  |  | 81.6 nM | 41.9 nM | 
AAUACAUGAGGAUCACCCAUGUUGACAUCAUGAGCCAACCUUAGAAGGACUUUAAUGACGCUCGAGUAGGAUAUAAGGCAAGUU |  |  | 13.7 nM | 12 nM | 
CGCCUACAUGAGGAUCACCCAUGUGAUGUUACGGUAGGAUAUAGAGCUGAGCCACUCUGCCUAGAAGGACCUAUAC |  |  | 68.8 nM | 37.3 nM | 
UGAUUGAGCGGAGGAUAUCUUAAUGAGCACGUAAGAGAAGGCCGGUGGCUCCUAUAUGCAGCGCACAUGAGGAUCACCCAUGUC | 170 nM | 91.6 nM |  |  | 
UUACAAAACCAGAAGGUCUAAAAGAUUAAAUGAGAAGGAUAUGGCUAAACAUGAGGAUCACCCAUGUAGAAAACGAUACGUGAU |  |  | 37.8 nM | 29.9 nM | 
GACAAUAAUUCAACAAUCAAAAUAGUGGGACGAGGACCGGUACGGCCGCCACUCGCUGAAGCACAUGAGGAUCACCCAUGUCUAA |  |  |  |  | apparent Kd (designed as: OFF switch for tryptophan, no ligand): 17.2 nM; apparent Kd (ligand present: tryptophan, designed as: OFF switch for tryptophan): 17.8 nM
UCCAAAUUCCAGAAGGCGUUUAAGCGAGGGUAGGGCGUGCAACAUGAGGAUCACCCAUGUAAUCACGAGGAUAUGGGAGGCACC | 7.65 nM | 8.34 nM |  |  | 
AGACAUGAGGAUCACCCAUGUCUCGGGAUGCGUAGCUUGCACAGAAGGCAUGACCGCAACGGUGAUGAGGAUAUGUCGUACCAA |  |  | 25.9 nM | 8.87 nM | 
UCAUGGUCUGGAGAGAGAAUUACAUGAGGAUCACCCAUGUGCAGAAGGAGUUAUCGCACAACAAACUAGGAUAUGCCAAGAAUU |  |  | 98.1 nM | 152 nM | 
GUUUUUUAAGGAUAUUCUAUUUCUAACAUGAGGAUCACCCAUGUACCCUCGUGCUAGCGAGAAGAAGGUAACAAAC | 546 nM | 427 nM |  |  | 
CAGUGAGCCAAGAAGGUUGCUGACGAUAGUGGCAAAGGAUAUUGAGGGCGCAAUCAUUUACAUGAGGAUCACCCAUGUUCUUAC |  |  | 35.4 nM | 17.5 nM | 
CCUGAGGUUAUAGGAUAUAGGCUAGAGAGGUACGAUUCUUUAUGAACAUGAGGAUCACCCAUGUCCUAGAAGGAUACUUAGUAG |  |  | 58.1 nM | 112 nM | 
CACGAACAUGAGGAUCACCCAUGUCAGGAUAUCGUGCUAAUCCCAUAAUCGGCGCGCACGAGAAGGGACCAGGG | 12.7 nM | 19.6 nM |  |  | 
GCGCGCGGUGGCGGUCAACAUGAGGAUCACCCAUGUGUGAACAGAAGGCGCGUAUGCUACCAUGGCGAGGAUAUGUUGGGUCAG | 5.95 nM | 5.99 nM |  |  | 
UACAAACCGUUAGAUGGGACAUGAGGAUCACCCAUGUAUAACAGAAGGUCAAAUUGAAACAUUCAGAAGGAUAUGUCAUACAAA | 85.3 nM | 59.5 nM |  |  | 
CUUUAUACAUGAGGAUAUUGGAAAACCGGCGUACAAGAAGGCAUGACAUGAGGAUCACCCAUGUAAAGAUAAAGACAAAGCUAA |  |  | 22.7 nM | 10.3 nM | 
AGUUGUGGAAAGAAGGCGUGACGAGGUAAAUAUCCAACAUGAGGAUCACCCAUGUUUCUUGCCUACGAGGAUAUUUGUGCUAUC |  |  | 14 nM | 12.2 nM | 
CGGUGUGCAGAGGAUAUCGGCGUUUUCUCACAUCGAGAAGGCUGCACAUGAGGAUCACCCAUGUAUCUUUAGGA | 58.6 nM | 189 nM |  |  | 
UUAGAGAGAGGAUAUACAGAGUAUCAACUCGGCGGACAAGAACAUGAGGAUCACCCAUGUAGAAGGCUCUCAGA | 18.6 nM | 67.1 nM |  |  | 
UGUCCGUGAUCGGCCGCCACUCAACAAACCUGUGGAAACUGACAUGAGGAUCACCCAUGUUCUUGGAGGACCGGGAUUGCUUCGA |  |  |  |  | apparent Kd [7]: 14.6 nM; apparent Kd [8]: 17.3 nM
GUUUACAAUGUCAGGAUAUCACAGCGUACAAAUGUUGAGAAGGGACAUGAGGAUCACCCAUGUACACACCUCUU | 8.04 nM | 9.29 nM |  |  | 
CGUAUGUGAGGAUAUCCGAAACUAUUUACCAAAUUAUAAGUGGAGAAGGCACAUGAGGAUCACCCAUGUGAUGG | 11.5 nM | 24.6 nM |  |  | 
UUCUACUAGUGACACUACUAGACAUGAGGAUCACCCAUGUCAGAGGAUAUGGAAAGACAUUAUUACCAGAAGGCUGCCAAGGUA |  |  | 15.6 nM | 15 nM | 
AUUAGCAAGUCAUAGGAUAUGAAGCCACUUACAUGAGGAUCACCCAUGUAAUUCCGGGUCCCGCCUCAGAAGGAUGACGUAAUAGG |  |  | 17.1 nM | 7.12 nM | 
GAAGAAAAGUGAGGAUAUGGCAACCAGAUGACGCAAACAAUAAAACAUGAGGAUCACCCAUGUACCCAGAAGGCACCAAACAAA |  |  | 15.2 nM | 9.48 nM | 
GUCAACGAAGGAUAUACAGGGAUACCCGUCGAGUACGGAGCACAUGAGGAUCACCCAUGUAGAAGGUCGGUGUG | 52 nM | 142 nM |  |  | 
UAUACACAUCCACAUGAGGAUCACCCAUGUGUGCCUCGUUCCGAGGAUAUGGGCCACGAUGUUUCCCAGAAGGCGGUCGCUAUA | 15 nM | 12.7 nM |  |  | 
